Test results from ChEMBL document CHEMBL1275484, “Rifampin and rifaximin resistance in clinical isolates of Clostridium difficile” (Antimicrob Agents Chemother, 2008).

Experiments:
Format in all cases: functional
[1] = tested on: Clostridioides difficile; assay: Antimicrobial activity against Clostridium difficile isolate 79 by Etest
Summary of the method: (§1)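 Rifampin MIC by Etest on brucella blood agar, run per the strip manufacturer's instructions, against clinical isolates typed by HindIII REA.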

[2] = tested on: Clostridioides difficile; assay: Antimicrobial activity against Clostridium difficile isolate 47 by Etest
Summary of the method: (§2)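 Rifampin Etest strips were run on brucella blood agar following the manufacturer's instructions to give an MIC. Clinical isolates were typed by HindIII REA.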

[3] = tested on: Clostridioides difficile; assay: Antimicrobial activity against Clostridium difficile isolate 80 by agar dilution method
Summary of the method: (§3)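 CLSI reference agar dilution for anaerobes, with endpoints read per guideline M11-A7. Rifaximin was dissolved in methanol, diluted in 0.1 M phosphate buffer pH 7.4 with 0.45% SDS, and tested at 0.0009–256 μg/ml. Rifampin was dissolved in methanol, diluted in water, and tested at 0.00001–256 μg/ml. Control strain: C. difficile ATCC 70005. Isolates were typed by HindIII REA.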

[4] = tested on: Clostridioides difficile; assay: Antimicrobial activity against Clostridium difficile isolate 1 by agar dilution method
Summary of the method: (§4)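 MIC by CLSI reference agar dilution for anaerobes, with endpoints read per M11-A7 and C. difficile […] as control. Rifaximin was dissolved in methanol, diluted in 0.1 M phosphate buffer pH 7.4 plus 0.45% SDS, and tested at 0.0009–256 μg/ml. Rifampin was dissolved in methanol, diluted in water, and tested at 0.00001–256 μg/ml.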

[5] = tested on: Clostridioides difficile; assay: Antimicrobial activity against Clostridium difficile isolate 31 by Etest
Summary of the method: (§5)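 Rifampin MIC by Etest strip on brucella blood agar, run per the strip maker's instructions. Isolates were HindIII REA-typed clinical C. difficile.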

[6] = tested on: Clostridioides difficile; assay: Antimicrobial activity against Clostridium difficile isolate 63 by agar dilution method; summary of the method: as §3
[7] = tested on: Clostridioides difficile; assay: Antimicrobial activity against Clostridium difficile isolate 53 by Etest; summary of the method: as §2
[8] = tested on: Clostridioides difficile; assay: Antimicrobial activity against Clostridium difficile isolate 38 by agar dilution method
Summary of the method: as §3, with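 “dilution method” for “dilution”, “(pH 7.4)” for “pH 7.4”, “μg/ml.” for “μg/ml. Control strain:”, “[…] served as control.” for “70005.”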

[9] = tested on: Clostridioides difficile; assay: Antimicrobial activity against Clostridium difficile isolate 11 by Etest; summary of the method: as §5
[10] = tested on: Clostridioides difficile; assay: Antimicrobial activity against Clostridium difficile isolate 13 by agar dilution method; summary of the method: as §4
[11] = tested on: Clostridioides difficile; assay: Antimicrobial activity against Clostridium difficile isolate 77 by Etest; summary of the method: as §1
[12] = tested on: Clostridioides difficile; assay: Antimicrobial activity against Clostridium difficile isolate 39 by agar dilution method
Summary of the method: as §3, with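 “dilution method” for “dilution”, “(pH 7.4)” for “pH 7.4”, “μg/ml.” for “μg/ml. Control strain:”, “[…] served as control.” for “70005.”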

[13] = tested on: Clostridioides difficile; assay: Antimicrobial activity against Clostridium difficile isolate 51 by Etest; summary of the method: as §2
[14] = tested on: Clostridioides difficile; assay: Antimicrobial activity against Clostridium difficile isolate 16 by agar dilution method; summary of the method: as §4
[15] = tested on: Clostridioides difficile; assay: Antimicrobial activity against rifaximin-resistant Clostridium difficile isolate 24 expressing RpoB H502N and R505K mutants by agar dilution method
Summary of the method: as §4, with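 “MICs were found” for “MIC”, “by the” for “by”, “dilution method” for “dilution”, “with” for “plus”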

[16] = tested on: Clostridioides difficile; assay: Antimicrobial activity against Clostridium difficile isolate 19 by Etest; summary of the method: as §5
[17] = tested on: Clostridioides difficile; assay: Antimicrobial activity against Clostridium difficile isolate 74 by agar dilution method; summary of the method: as §3
[18] = tested on: Clostridioides difficile; assay: Antimicrobial activity against Clostridium difficile isolate 35 by agar dilution method; summary of the method: as §4
[19] = tested on: Clostridioides difficile; assay: Antimicrobial activity against rifaximin-resistant Clostridium difficile isolate 17 expressing RpoB H502N and I548M mutants by Etest
Summary of the method: (§6)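 Rifampin Etest on clinical C. difficile isolates typed by HindIII REA, run per the strip manufacturer's instructions on brucella blood agar, with the MIC read from the strip.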

[20] = tested on: Clostridioides difficile; assay: Antimicrobial activity against Clostridium difficile isolate 20 by agar dilution method; summary of the method: as §4
[21] = tested on: Clostridioides difficile; assay: Antimicrobial activity against rifaximin-resistant Clostridium difficile isolate 64 expressing RpoB H502R mutant by Etest; summary of the method: as §6
[22] = tested on: Clostridioides difficile; assay: Antimicrobial activity against Clostridium difficile isolate 56 by agar dilution method
Summary of the method: as §3, with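 “dilution method” for “dilution”, “(pH 7.4)” for “pH 7.4”, “μg/ml.” for “μg/ml. Control strain:”, “[…] served as control.” for “70005.”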

[23] = tested on: Clostridioides difficile; assay: Antimicrobial activity against rifaximin-resistant Clostridium difficile isolate 65 expressing RpoB H502N and R505K mutants by agar dilution method
Summary of the method: as §4, with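 “MICs were found” for “MIC”, “by the” for “by”, “dilution method” for “dilution”, “with” for “plus”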

[24] = tested on: Clostridioides difficile; assay: Antimicrobial activity against Clostridium difficile isolate 63 by Etest; summary of the method: as §1
[25] = tested on: Clostridioides difficile; assay: Antimicrobial activity against Clostridium difficile isolate 1 by Etest; summary of the method: as §5
[26] = tested on: Clostridioides difficile; assay: Antimicrobial activity against Clostridium difficile isolate 30 by Etest; summary of the method: as §5
[27] = tested on: Clostridioides difficile; assay: Antimicrobial activity against Clostridium difficile isolate 75 by agar dilution method; summary of the method: as §3
[28] = tested on: Clostridioides difficile; assay: Antimicrobial activity against Clostridium difficile isolate 52 by Etest; summary of the method: as §2
[29] = tested on: Clostridioides difficile; assay: Antimicrobial activity against Clostridium difficile isolate 45 by agar dilution method
Summary of the method: as §3, with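 “dilution method” for “dilution”, “(pH 7.4)” for “pH 7.4”, “μg/ml.” for “μg/ml. Control strain:”, “[…] served as control.” for “70005.”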

[30] = tested on: Clostridioides difficile; assay: Antimicrobial activity against Clostridium difficile isolate 19 by agar dilution method; summary of the method: as §4
[31] = tested on: Clostridioides difficile; assay: Antimicrobial activity against Clostridium difficile isolate 8 by agar dilution method; summary of the method: as §3
[32] = tested on: Clostridioides difficile; assay: Antimicrobial activity against Clostridium difficile isolate 61 by agar dilution method
Summary of the method: as §3, with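 “dilution method” for “dilution”, “(pH 7.4)” for “pH 7.4”, “μg/ml.” for “μg/ml. Control strain:”, “[…] served as control.” for “70005.”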

[33] = tested on: Clostridioides difficile; assay: Antimicrobial activity against Clostridium difficile isolate 34 by agar dilution method; summary of the method: as §4
[34] = tested on: Clostridioides difficile; assay: Antimicrobial activity against rifaximin-resistant Clostridium difficile isolate 68 expressing RpoB H502Y mutant by Etest; summary of the method: as §6
[35] = tested on: Clostridioides difficile; assay: Antimicrobial activity against Clostridium difficile isolate 14 by agar dilution method; summary of the method: as §4
[36] = tested on: Clostridioides difficile; assay: Antimicrobial activity against rifaximin-resistant Clostridium difficile isolate 21 expressing RpoB H502N and R505K mutants by Etest; summary of the method: as §6
[37] = tested on: Clostridioides difficile; assay: Antimicrobial activity against rifaximin-resistant Clostridium difficile isolate 21 expressing RpoB H502N and R505K mutants by agar dilution method
Summary of the method: as §4, with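 “MICs were found” for “MIC”, “by the” for “by”, “dilution method” for “dilution”, “with” for “plus”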

[38] = tested on: Clostridioides difficile; assay: Antimicrobial activity against Clostridium difficile isolate 27 by Etest; summary of the method: as §5
[39] = tested on: Clostridioides difficile; assay: Antimicrobial activity against Clostridium difficile isolate 56 by Etest; summary of the method: as §2
[40] = tested on: Clostridioides difficile; assay: Antimicrobial activity against Clostridium difficile isolate 16 by Etest; summary of the method: as §5
[41] = tested on: Clostridioides difficile; assay: Antimicrobial activity against Clostridium difficile isolate 15 by agar dilution method; summary of the method: as §4
[42] = tested on: Clostridioides difficile; assay: Antimicrobial activity against Clostridium difficile isolate 54 by Etest; summary of the method: as §2
[43] = tested on: Clostridioides difficile; assay: Antimicrobial activity against Clostridium difficile isolate 25 by Etest; summary of the method: as §5
[44] = tested on: Clostridioides difficile; assay: Antimicrobial activity against Clostridium difficile isolate 70 by Etest; summary of the method: as §1
[45] = tested on: Clostridioides difficile; assay: Antimicrobial activity against rifaximin-resistant Clostridium difficile isolate 50 expressing RpoB R505K mutant by Etest; summary of the method: as §6
[46] = tested on: Clostridioides difficile; assay: Antimicrobial activity against Clostridium difficile isolate 40 by Etest; summary of the method: as §2
[47] = tested on: Clostridioides difficile; assay: Antimicrobial activity against Clostridium difficile isolate 55 by Etest; summary of the method: as §2
[48] = tested on: Clostridioides difficile; assay: Antimicrobial activity against Clostridium difficile isolate 10 by agar dilution method; summary of the method: as §4
[49] = tested on: Clostridioides difficile; assay: Antimicrobial activity against Clostridium difficile isolate 59 by Etest; summary of the method: as §2
[50] = tested on: Clostridioides difficile; assay: Antimicrobial activity against rifaximin-resistant Clostridium difficile isolate 67 expressing RpoB H502N and R505K mutants by agar dilution method
Summary of the method: as §4, with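 “MICs were found” for “MIC”, “by the” for “by”, “dilution method” for “dilution”, “with” for “plus”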

Measured: MIC

CO[C@H]1/C=C/O[C@@]2(C)Oc3c(C)c(O)c4c(O)c(c(/C=N/N5CCN(C)CC5)c(O)c4c3C2=O)NC(=O)/C(C)=C\C=C\[C@H](C)[C@H](O)[C@@H](C)[C@@H](O)[C@@H](C)[C@H](OC(C)=O)[C@@H]1C [RIFAMPIN]
> 32000 ng/mL: [19] | [21] | [34] | [36] | [45]
0.09 ng/mL: [10]
0.9 ng/mL: [12] | [14] | [18] | [20] | [22] | [29] | [30] | [32] | [33] | [35] | [41]
> 256000 ng/mL: [15] | [23] | [37] | [50]
0.06 ng/mL: [3] | [4] | [17] | [27] | [31] | [48]
0.4 ng/mL: [6] | [8]
< 2 ng/mL: all other assays above
